As usually defined, the IC50 is the concentration needed to halve the response being measured. The low end stands for greater potency, the high end for weaker potency.

The source made the active and inactive calls. No cut-off for these calls is given here.

Assay [1] relates to HeLa. Nature of the assay: Growth inhibition in human HeLa cells after 72 hrs by trypan blue assay. It counts as functional, cell-based. The procedure, abridged: (§1)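 HeLa (F-12 medium) and A431 (D-MEM) cells were grown with 10% heat-inactivated FCS and antibiotics at 37 °C under 5% CO2. 4 × 10⁴ cells per well were seeded for 24 h, then medium was replaced with fresh medium containing test agents for 72 h. Viability was read by trypan blue. IC50 is the concentration halving cell number versus control.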

The test system of a further assay is A-431. Nature of the assay: Growth inhibition in human A431 cells after 72 hrs by trypan blue assay. It counts as functional, cell-based. The conditions noted are these: A-431, 72 h. A digest of the protocol:
as §1

A further assay concerns HL-60. Nature of the assay: Growth inhibition in human HL60 cells after 72 hrs by trypan blue assay. It counts as functional, cell-based. The settings on record: HL-60, 72 h. The procedure, abridged: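 HL-60 cells were grown in RPMI 1640 with 15% heat-inactivated FCS and antibiotics at 37 °C under 5% CO2. 4 × 10⁴ cells per well were seeded, and after 24 h test agents were added to complete medium for 72 h. Viability was read by trypan blue. IC50 is the concentration giving 50% reduction in cell number versus control cultures.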

In assay [2] the target is DNA topoisomerase 2-alpha (Homo sapiens) (UniProt P11388). Nature of the assay: Inhibition of human recombinant topoisomerase 2-mediated relaxation of supercoiled pBR322 DNA upt0 100 uM after 60 mins by agarose gel electrophoresis. The procedure, abridged: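 Supercoiled pBR322 (0.25 µg) was incubated with 1 U topoisomerase II plus compounds for 60 min at 37 °C in 20 µL. The reaction was stopped with SDS stop buffer and 50 µg/mL proteinase K for 30 min at 37 °C. Products were run on a 1% agarose gel at room temperature, then stained with 1 µg/mL ethidium bromide and imaged under UV.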

Assay [3] relates to Nucleic Acid. Nature of the assay: Binding affinity to Salmon testes DNA assessed as drug-DNA complex formation at drug/DNA ratio 0.08 by linear flow dichroism method. It counts as nucleic-acid assay. The settings on record: Salmonidae.
Assay [4] concerns Nucleic Acid. The assay is described as follows: Binding affinity to Salmon testes DNA assessed as drug-DNA complex formation at drug/DNA ratio 0.16 by linear flow dichroism method. It counts as nucleic-acid assay. The conditions noted are these: Salmonidae.
For assay [5], the system named is Nucleic Acid. Nature of the assay: Stabilization of supercoiled pBR322 DNA-human recombinant topoisomerase 2 complex assessed as linear DNA formation at 8 uM after 60 mins. It counts as nucleic-acid assay. The conditions noted are these: Escherichia coli.
The test system of assay [6] is Nucleic Acid. Nature of the assay: Induction of Escherichia coli supercoiled pBR322 DNA cleavage after 60mins by gel electrophoresis. It counts as nucleic-acid assay.
Assay [7] relates to Nucleic Acid. Nature of the assay: Stabilization of supercoiled pBR322 DNA-human recombinant topoisomerase 2 complex assessed as linear DNA formation at 10 to 100 uM after 60 mins. It counts as nucleic-acid assay. The settings on record: Escherichia coli.
Assay [8] relates to Nucleic Acid. Nature of the assay: Induction of Escherichia coli supercoiled pBR322 DNA cleavage at 50 uM after 60mins by gel electrophoresis. It counts as nucleic-acid assay.
The subject of assay [9] is HeLa. Nature of the assay: Induction of apoptosis in human HeLa cells assessed as induction of DNA fragmentation at 200 uM after 24 hrs using ethidium bromide staining by agarose gel electrophoresis. It counts as functional, cell-based. The procedure, abridged: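 HeLa cells (5 × 10⁵) were preincubated 24 h at 37 °C, then medium was replaced with fresh medium containing test agent; controls received solvent alone. After 24 h, nuclear DNA was extracted and dissolved in TE buffer (10 mM Tris pH 8, 1 mM EDTA). Fragmentation was examined on a 1% agarose gel.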

Sequence of DNA topoisomerase 2-alpha (Homo sapiens) (P11388 whole entry): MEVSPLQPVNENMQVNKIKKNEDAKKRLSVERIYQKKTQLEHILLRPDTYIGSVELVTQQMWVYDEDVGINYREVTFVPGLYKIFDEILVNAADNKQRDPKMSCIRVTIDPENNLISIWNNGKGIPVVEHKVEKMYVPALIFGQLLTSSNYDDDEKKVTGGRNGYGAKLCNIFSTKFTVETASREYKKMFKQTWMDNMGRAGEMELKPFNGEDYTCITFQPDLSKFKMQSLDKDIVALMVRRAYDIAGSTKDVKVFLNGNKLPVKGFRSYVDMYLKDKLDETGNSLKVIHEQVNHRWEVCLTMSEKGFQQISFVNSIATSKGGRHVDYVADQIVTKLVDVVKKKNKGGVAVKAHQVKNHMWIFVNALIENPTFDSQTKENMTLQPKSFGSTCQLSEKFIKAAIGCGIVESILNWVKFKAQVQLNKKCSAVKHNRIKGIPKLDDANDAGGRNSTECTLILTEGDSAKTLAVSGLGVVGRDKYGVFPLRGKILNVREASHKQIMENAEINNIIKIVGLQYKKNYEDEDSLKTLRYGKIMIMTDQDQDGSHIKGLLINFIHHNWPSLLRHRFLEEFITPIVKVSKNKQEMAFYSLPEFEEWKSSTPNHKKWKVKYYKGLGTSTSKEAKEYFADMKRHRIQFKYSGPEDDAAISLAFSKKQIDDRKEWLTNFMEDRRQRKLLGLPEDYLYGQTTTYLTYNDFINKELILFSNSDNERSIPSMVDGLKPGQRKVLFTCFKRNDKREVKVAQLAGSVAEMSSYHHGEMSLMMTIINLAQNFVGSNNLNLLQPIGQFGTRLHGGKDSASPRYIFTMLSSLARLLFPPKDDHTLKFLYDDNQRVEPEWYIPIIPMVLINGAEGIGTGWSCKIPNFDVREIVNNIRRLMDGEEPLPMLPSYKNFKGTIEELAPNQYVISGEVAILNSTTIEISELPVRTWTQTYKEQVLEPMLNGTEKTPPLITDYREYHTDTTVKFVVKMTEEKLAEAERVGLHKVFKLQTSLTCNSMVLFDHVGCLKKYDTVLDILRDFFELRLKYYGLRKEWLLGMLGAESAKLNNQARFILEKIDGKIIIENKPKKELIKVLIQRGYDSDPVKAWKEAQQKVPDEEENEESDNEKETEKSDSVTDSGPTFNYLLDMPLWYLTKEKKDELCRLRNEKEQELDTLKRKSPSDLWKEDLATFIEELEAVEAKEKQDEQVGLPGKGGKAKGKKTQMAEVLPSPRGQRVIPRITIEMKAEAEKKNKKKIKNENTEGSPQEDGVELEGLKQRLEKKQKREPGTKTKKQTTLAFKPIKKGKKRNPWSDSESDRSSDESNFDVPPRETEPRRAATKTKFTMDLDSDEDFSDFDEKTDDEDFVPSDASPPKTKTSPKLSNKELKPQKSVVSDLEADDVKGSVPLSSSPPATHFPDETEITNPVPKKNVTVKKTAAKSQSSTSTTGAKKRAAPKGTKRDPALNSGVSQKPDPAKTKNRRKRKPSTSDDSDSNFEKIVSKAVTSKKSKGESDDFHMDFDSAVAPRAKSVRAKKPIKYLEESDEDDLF

Turning to `Cc1c2ccncc2c(C)c2c1[nH]c1ccccc12` [ELLIPTECINE], the IC50 in the assay on HeLa [1] came to 0.31 µM; in the assay with A-431 it was 0.47 µM; in the assay on HL-60, 0.64 µM.

On to `CN(C)CCNc1ncnc2c1ccc1ccccc12`, for which, in assay [2], the inhibition result is “inactive”. For the same molecule, the IC50 was more than 100 µM with HeLa [1], 50.5 µM in the assay on A-431 and 61.6 µM in the assay on HL-60. Also, the outcome in the assay with Nucleic Acid [3] and with Nucleic Acid [4] was Active.

For `COc1cc(NS(C)(=O)=O)ccc1Nc1cc2cncnc2c2ccccc12`, the IC50 in the assay on HeLa [1] is more than 100 µM; in the assay with A-431, more than 100 µM; in the assay on HL-60, 26.9 µM.

As to `CS(=O)(=O)Nc1ccc(Nc2cc3ncncc3c3ccccc23)cc1`, the IC50 in the assay on HeLa [1], in the assay with A-431 and with HL-60 was more than 100 µM in each case.

Regarding `COc1cc(NS(C)(=O)=O)ccc1Nc1c2ccccc2nc2ccccc12` [AMSACRINE], the result with Nucleic Acid [5] was Active. For the same molecule, the IC50 in the assay on HeLa [1] was 0.012 µM; in the assay with A-431, 0.17 µM; in the assay on HL-60, 0.006 µM.

For `CN(C)CCNc1cc2cncnc2c2ccccc12`, in the assay on Nucleic Acid [6], the inhibition result is “Active”. Also, the IC50 with HeLa [1] was 15.7 µM; in the assay with A-431, 3.6 µM; in the assay with HL-60 it was 10.8 µM. The result in the assay with Nucleic Acid [3], in the assay with Nucleic Acid [7] and in the assay on HeLa [9] was Active. Also, the inhibition entry with Nucleic Acid [8] was “Dose-dependent effect”.

With `COc1cc(NS(C)(=O)=O)ccc1Nc1cc2ncncc2c2ccccc12`, the values for the IC50 with HeLa [1], in the assay on A-431 and with HL-60 were more than 100 µM, 77.7 µM and 30.7 µM, respectively.

As to `CN(C)CCNc1cc2ncncc2c2ccccc12`, in the assay with Nucleic Acid [6], the inhibition entry was “Active”. The values for the IC50 in the assay with HeLa [1], in the assay on A-431 and with HL-60 were 23.2 µM, 4.3 µM and 4.3 µM, respectively. In addition, the result with Nucleic Acid [3], in the assay with Nucleic Acid [7] and in the assay with HeLa [9] was Active. For the same molecule, the inhibition result with Nucleic Acid [8] is “Dose-dependent effect”.

As to `CS(=O)(=O)Nc1ccc(Nc2cc3cncnc3c3ccccc23)cc1`, the IC50 in the assay on HeLa [1] was more than 100 µM; in the assay on A-431 it was 57.7 µM; in the assay on HL-60, 26.5 µM.

The values are drawn from ChEMBL document CHEMBL1671773, “Benzoquinazoline derivatives as new agents affecting DNA processing” (Bioorg Med Chem, 2011).
